# Calls of active or inactive are those of the source. The rule behind the calls is not given here.
# How the values were obtained:
# MRC5 = experiment: Cytotoxicity against human MRC5 cells assessed as cell growth inhibition after 72 hrs by MTT assay; assay type: cell-based; conditions: MRC5, 72 h
# Method in brief: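 MRC5 cells in low-glucose DMEM + 10% hiFBS, seeded by trypsinization at 5000 cells/well with increasing compound concentrations. MTT read-out after 72 h at 37 °C. IC50 = 50% growth reduction versus untreated cells.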
# [1] = Selectivity index, ratio of IC50 for human MRC5 cells to IC50 for Leishmania major MHOM/IL/80/Friedlin promastigotes; assay type: toxicity; conditions: read-out: Ratio IC50
# Method in brief: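 SI is IC50(MRC-5)/IC50(parasite). L. major Friedlin promastigotes (1 × 10^6/mL) were exposed to increasing compound in modified RPMI-1640 + 10% hiFBS for 72 h at 28 °C, with MTT read at 540 nm. MRC5 cells (5000/well, low-glucose DMEM + 10% hiFBS) got increasing compound for 72 h at 37 °C, with MTT read-out. IC50 is versus untreated cells.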
# Leishmania major = experiment: Antileishmanial activity against Leishmania major MHOM/IL/80/Friedlin promastigotes after 72 hrs by MTT assay; assay type: functional
# Method in brief: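 L. major Friedlin promastigotes at 1 × 10^6 per mL, 72 h at 28 °C in modified RPMI-1640 + 10% hiFBS with increasing drug concentrations; proliferation by MTT, absorbance 540 nm.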
# Plasmodium falciparum = experiment: Antimalarial activity against erythrocyte stage of Plasmodium falciparum 3D7 preincubated for 48 hrs followed by [3H]-hypoxanthine addition measured after 18 hrs by liquid scintillation counting; assay type: functional
# Method in brief: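 P. falciparum 3D7-infected erythrocytes (1.5% hematocrit, 0.6% parasitemia) in RPMI 1640 + 10% AB human serum, DMSO ≤0.25% final. After 48 h at 37 °C, 0.6 μCi [3H]-hypoxanthine added for 18 h. Cells harvested onto glass-fibre filters and counted by scintillation, with uninfected-erythrocyte background subtracted. IC50 = 50% growth inhibition.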
# [2] = test system: Trypanosoma brucei brucei; experiment: Antitrypanosomal activity against bloodstream form of Trypanosoma brucei brucei after 72 hrs by alamar blue assay; assay type: functional
# Method in brief: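 Bloodstream-form T. b. brucei single marker S427 (S16) in HMI-9 + 10% hiFBS, seeded at 1 × 10^4 per mL. Increasing compound concentrations for 72 h at 37 °C, 5% CO2. Proliferation by alamarBlue fluorescence (ex 550/em 590 nm).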
# Danio rerio [3] = organism: Danio rerio; experiment: Acute toxicity in AB zebrafish embryo assessed as no observed effect concentration with mortality score of >20% at 100 uM after 96 hrs post-fertlization; conditions: in vivo
# Method in brief: (§1)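 AB-strain embryos, with abnormal ones discarded, were placed 20 per condition at 3 hpf into compound dilutions in 0.1% DMSO/E3 (0.01, 0.1, 1, 10, 100 μM) and kept at 28.5 °C to 96 hpf. Mortality was scored and LC50 fitted by sigmoidal curve. NOEC/LOEC took >20% mortality as the effect. Controls were 0.1% DMSO (triplicate) and DEAB.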
# Danio rerio [4] = organism: Danio rerio; experiment: (§2) Acute toxicity in AB zebrafish embryo assessed as mortality after 96 hrs post-fertlization; conditions: in vivo, 96 h; method in brief: as §1
# [5] = Selectivity index, ratio of IC50 for human MRC5 cells to IC50 for bloodstream form of Trypanosoma brucei brucei; assay type: toxicity; conditions: read-out: Ratio IC50
# Method in brief: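 Ratio of IC50 in MRC-5 to IC50 in parasite. Bloodstream-form T. b. brucei single-marker S427 (1 × 10^4/mL, HMI-9 + 10% hiFBS) was exposed to increasing compound for 72 h at 37 °C, 5% CO2, with alamarBlue fluorescence (ex 550/em 590).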
# [6] = Selectivity index, ratio of IC50 for human MRC5 cells to IC50 for erythrocyte stage of Plasmodium falciparum 3D7; assay type: toxicity; conditions: read-out: Ratio IC50
# [7] = Drug localization in Trypanosoma brucei kinetoplast at 5 uM after 30 mins by confocal microscopic analysis; assay type: ADME; conditions: 0.5 h
# Method in brief: (§3)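 T. brucei exposed to 5 μM compound in medium at 37 °C for 30 or 150 min. Fixed in 4% paraformaldehyde for 30 min, washed twice in cold PBS, then imaged by confocal microscopy using the compounds' intrinsic fluorescence.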
# [8] = test system: human telomeric hTel G-quadruplex DNA (Homo sapiens); experiment: Binding affinity to FT-labeled human telomeric hTel G-quadruplex DNA assessed as change in melting temperature at 2 uM at pH 7.2 by FRET melting assay
# [9] = as §2; parameters: species or system Danio rerio; conditions: AB, in vivo; method in brief: as §1
# Trypanosoma brucei [10] = experiment: Binding affinity to Trypanosoma brucei FT-labeled EBR1 G-quadruplex DNA at 3 uM by circular dichroism spectroscopic analysis
# Method in brief: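 EBR1-FT quadruplex at 3 μM in 10 mM lithium cacodylate pH 7.2 with 100 mM KCl, titrated with ligand (ratio 1:0 to 1:10). Spectra recorded at 25 °C in a 1 cm cell, average of three scans at 100 nm/min, 2 nm bandwidth.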
# [11] = Drug localization in Trypanosoma brucei nucleus at 5 uM after 30 mins by confocal microscopic analysis; assay type: ADME; conditions: 0.5 h; method in brief: as §3
# [12] = Drug localization in Trypanosoma brucei kinetoplast at 5 uM after 150 mins by confocal microscopic analysis; assay type: ADME; conditions: 2.5 h; method in brief: as §3
# Trypanosoma brucei [13] = experiment: Drug localization in Trypanosoma brucei nucleus at 5 uM after 150 mins by confocal microscopic analysis; assay type: ADME; conditions: 2.5 h; method in brief: as §3
# Danio rerio [14] = organism: Danio rerio; experiment: Acute toxicity in AB zebrafish embryo assessed as lowest observed effect concentration with mortality score of >20% at 100 uM after 96 hrs post-fertlization; conditions: in vivo; method in brief: as §1
SMILES,IC50 (MRC5),selectivity ratio [1],IC50 (Leishmania major),IC50 (Plasmodium falciparum),IC50 [2],NOAEL (Danio rerio [3]),LC50 (Danio rerio [4]),selectivity ratio [5],selectivity ratio [6],Drug uptake [7],ΔTm [8],LC50 at 96 h [9],Activity (Trypanosoma brucei [10]),Drug uptake [11],Drug uptake [12],Drug uptake (Trypanosoma brucei [13]),MTC (Danio rerio [14])
C[n+]1ccc(-c2c3nc(c(-c4cc[n+](C)cc4)c4ccc([nH]4)c(-c4cc[n+](C)cc4)c4nc(c(-c5cc[n+](C)cc5)c5ccc2[nH]5)C=C4)C=C3)cc1,> 25 µM,> 1.7,20.8 µM,> 25 µM,> 10 µM,–,–,–,–,–,–,–,–,–,–,–,–
C[C@H]1O[C@@H](n2cc(CNc3cc4c5c(ccc6c5c3C(=O)N(CCCN(C)C)C6=O)C(=O)N(CCCN(C)C)C4=O)nn2)[C@H](O)[C@@H](O)[C@@H]1O,0.91 µM,4.9,0.184 µM,0.225 µM,0.017 µM,100 µM,170 µM,53.5,4,–,–,–,–,–,–,–,–
CN(C)CCCN1C(=O)c2ccc3c4c(c(NCc5cn(CCO[C@@H]6O[C@H](CO)[C@@H](O)[C@H](O)[C@H]6O)nn5)cc(c24)C1=O)C(=O)N(CCCN(C)C)C3=O,0.71 µM,–,0.537 µM,0.275 µM,–,100 µM,–,–,2.6,Active,10 °C,> 1000 µM,Active,Active,Active,Active,–
CCCCCCCCCCCCCCCCOP(=O)([O-])OCC[N+](C)(C)C [MILTEFOSINE],–,–,6.07 µM,–,–,–,–,–,–,–,–,–,–,–,–,–,–
CN(C)CCCN1C(=O)c2ccc3c4c(c(NCc5cn(CCO[C@H]6O[C@H](CO)[C@@H](O)[C@H](O)[C@@H]6O)nn5)cc(c24)C1=O)C(=O)N(CCCN(C)C)C3=O,0.81 µM,2.6,0.306 µM,0.18 µM,0.021 µM,100 µM,–,38.6,4.5,–,–,> 1000 µM,–,–,–,–,–
CCCNc1cc2c3c(ccc4c3c1C(=O)N(CCCN(C)C)C4=O)C(=O)N(CCCN(C)C)C2=O,0.36 µM,–,0.034 µM,0.091 µM,–,100 µM,410 µM,–,4,Active,19 °C,–,Active,Active,Active,Active,1000 µM
CN(C)CCCN1C(=O)c2ccc3c4c(c(NCc5cn([C@@H]6O[C@H](CO)[C@@H](O)[C@H](O)[C@H]6O)nn5)cc(c24)C1=O)C(=O)N(CCCN(C)C)C3=O,1.15 µM,–,0.244 µM,1.35 µM,0.024 µM,100 µM,–,–,0.9,–,–,> 1000 µM,–,–,–,–,–
NCCOc1cc(C(=O)Nc2cc(OCCN)c3ccccc3n2)nc(C(=O)Nc2cc(OCCN)c3ccccc3n2)c1 [PYRIDOSTATIN],5.38 µM,1.1,5 µM,2.65 µM,7.82 µM,–,–,0.7,2,–,–,–,–,–,–,–,–
CC(=O)N[C@@H]1[C@@H](O)[C@H](O)[C@@H](CO)O[C@H]1n1cc(CNc2cc3c4c(ccc5c4c2C(=O)N(CCCN(C)C)C5=O)C(=O)N(CCCN(C)C)C3=O)nn1,0.51 µM,0.5,1.04 µM,0.36 µM,0.089 µM,100 µM,–,5.7,1.4,–,–,> 1000 µM,–,–,–,–,–
CN(C)c1ccc(Nc2c3ccc(NC(=O)CCN4CCCC4)cc3nc3cc(NC(=O)CCN4CCCC4)ccc23)cc1,8.33 µM,0.7,12.7 µM,9.7 µM,5.51 µM,–,–,1.5,0.9,–,–,–,–,–,–,–,–
